Laboratory results as given in ChEMBL document CHEMBL5223075, “Discovery of thienothiazolocarboxamide analogues as novel anti-tubercular agent” (Bioorg Med Chem, 2020).
Values after ≈ are worked out from the molar mass of the structure shown.

Legend:
[1] = tested on: Mycobacterium tuberculosis; assay: Antitubercular activity against Mycobacterium tuberculosis H37Rv ATCC 27294 expressing the green fluorescence protein assessed as inhibition of bacterial growth by measuring GFP fluorescence incubated for 5 days by fluorescence based plate reader analysis; format: functional, organism-based; settings: H37Rv ATCC 27294, 120 h
Procedure, shortened: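 H37Rv-GFP was grown 14 days in 7H9/OADC/Tween/glycerol/hygromycin, washed, and seeded at ~3×10^6 CFU/mL. Compounds were given as 10-point 2-fold series starting at 20 or 1 µM, in 1% DMSO final. Plates ran 5 days at 37°C, 5% CO2, with rifampicin 1 µg/mL as positive control. GFP fluorescence was read and IC50 taken from a 4-parameter sigmoid fit.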

[2] = tested on: Mycobacterium tuberculosis; assay: Antitubercular activity against Mycobacterium tuberculosis H37Rv ATCC 27294 expressing the green fluorescence protein infected in mouse RAW264.7 cells assessed as inhibition of bacterial growth pre-infected with cell followed by compound addition and measured after 5 days by Hoechst 33342 staining based analysis; format: functional, organism-based; settings: H37Rv ATCC 27294, RAW264.7, 120 h
Procedure, shortened: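 RAW 264.7 cells, passages 2-9, were infected with washed H37Rv-GFP at MOI 20 for 2 h at 37°C with shaking. Cells were washed and plated at 20,000/well over 2-fold compound dilutions for 5 days. Nuclei were stained with 5 µM Hoechst (final) and 3 fields/well imaged. Four parameters (cell count, bacterial area, area per infected cell, infected-cell ratio) were each fitted by 4-parameter sigmoid, and the IC50s averaged.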

[3] = Solubility of the compound at pH 2.1; format: physicochemical; settings: buffer
[4] = Solubility of the compound at pH 7.4; format: physicochemical; settings: buffer
[5] = Stability in human plasma measured after 4 hrs; format: ADME, cell-free; settings: read-out: Stability
[6] = Metabolic stability in human liver microsome assessed as phase I mediated metabolite formation by measuring half-life; format: ADME; settings: microsomes
[7] = Protein binding in human plasma; format: ADME, cell-free; settings: read-out: PPB (converted)
[8] = Metabolic stability in human liver microsome assessed as phase II mediated metabolite formation by measuring half-life; format: ADME; settings: microsomes
[9] = Cmax in BALB/c mouse at 10 mg/kg, po by LC-MS analysis; format: ADME, organism-based; parameters: dose 10 mg/kg, route po; settings: in vivo
Procedure, shortened: (§1)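 Female BALB/c mice, 6-8 weeks old. Dosed i.v. at 2 or 3 mg/kg, or orally at 10 mg/kg. Vehicles varied by compound: DMSO/Captisol, DMSO/PEG400/SBE-b-CD, or DMSO/Cremophor EL/Captisol. Blood was held at 4°C within 1 h, then centrifuged at 3200 × g for 10 min at 4°C. Plasma was kept at 4°C, and compound levels were measured by LC-MS.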

[10] = Half-life in BALB/c mouse at 2 mg/kg, iv by LC-MS analysis; format: ADME, organism-based; settings: in vivo; procedure, shortened: as §1
[11] = Metabolic stability in mouse liver microsome assessed as phase II mediated metabolite formation by measuring half-life; format: ADME; settings: microsomes
[12] = Stability in mouse plasma measured after 4 hrs; format: ADME, cell-free; settings: read-out: Stability
[13] = Metabolic stability in mouse liver microsome assessed as phase I mediated metabolite formation by measuring half-life; format: ADME; settings: microsomes
[14] = Protein binding in mouse plasma; format: ADME, cell-free; settings: read-out: PPB (converted)
[15] = Clearance in BALB/c mouse at 2 mg/kg, iv by LC-MS analysis; format: ADME, organism-based; settings: in vivo; procedure, shortened: as §1
[16] = Volume of distribution at steady state in BALB/c mouse at 2 mg/kg, iv by LC-MS analysis; format: ADME, organism-based; settings: in vivo, read-out: Vdss; procedure, shortened: as §1

Compound	IC50 [1] [nM]	IC50 [2] [nM]	solubility [3] [µg/mL]	solubility [4] [µg/mL]	also measured
O=C(Nc1ccc(Cl)cc1)c1cc2sc(N3CCCCC3)nc2s1	1100	110	–	–	–
O=C(Nc1ccc(-c2ccc(Cl)cn2)cc1)c1cc2sc(NCCN3CCOCC3)nc2s1	3200	210	43.4 (≈ 86.8 µM)	0.2 (≈ 0.4 µM)	–
O=C(Nc1ccc(O)cc1)c1cc2sc(N3CCCCC3)nc2s1	4800	2750	–	–	–
Cc1nc2cc(NC(=O)c3cc4sc(N5CCC(CO)CC5)nc4s3)ccc2o1	500	230	–	–	–
O=C(Nc1ccc(-c2ccc(F)cc2)nc1)c1cc2sc(NCCN3CCOCC3)nc2s1	4600	370	> 50	0.57 (≈ 1.18 µM)	–
Cc1nc2cc(NC(=O)c3cc4sc(N5CCOCC5)nc4s3)ccc2o1	420	200	5.3 (≈ 13.2 µM)	0.82 (≈ 2.05 µM)	remaining at 4 h [5]: 86.8%; t1/2 [6]: > 1 h; fraction unbound [7]: 0.012; t1/2 [8]: > 1 h; Cmax [9]: 313 ng/mL; half-life [10]: 0.33 h; t1/2 [11]: > 1 h; remaining at 4 h [12]: 74.7%; t1/2 [13]: > 1 h; fraction unbound [14]: 0.001; clearance [15]: 121 mL/min/kg; Vd [16]: 0.626 L/kg
NNC(=O)c1ccncc1 [ISONIAZID]	400	350	–	–	–
COc1ccc(C(=O)Nc2cc3sc(N4CCCCC4)nc3s2)cc1	> 20000	> 20000	–	–	–
COc1ccc(NC(=O)c2cc3sc(N4CCCCC4)nc3s2)cc1	830	170	–	–	–
Cc1nc2cc(NC(=O)c3cc4sc(N5CC(C)OC(C)C5)nc4s3)ccc2o1 (stereo not drawn)	1100	250	–	–	–
Cc1nc2cc(NC(=O)c3cc4sc(N5CCC(O)CC5)nc4s3)ccc2o1	640	460	9.7 (≈ 23.4 µM)	2.4 (≈ 5.79 µM)	t1/2 [6]: > 1 h; t1/2 [13]: > 1 h
O=C(Nc1ccc(-c2ccc(F)nc2)cc1)c1cc2sc(NCCN3CCOCC3)nc2s1	610	100	1.5 (≈ 3.1 µM)	1.1 (≈ 2.27 µM)	t1/2 [6]: 0.418 h; t1/2 [13]: 0.76 h
Cc1nc2cc(NC(=O)c3cc4sc(N(C)CCCO)nc4s3)ccc2o1	1000	700	–	–	–
O=C(Nc1ccc(-c2ccc(F)cc2)cn1)c1cc2sc(NCCN3CCOCC3)nc2s1	4700	360	44.2 (≈ 91.4 µM)	0.56 (≈ 1.16 µM)	–
COc1ccc(NC(=O)c2cc3sc(N4CCN(C)CC4)nc3s2)cc1	1300	110	–	–	–
